Data: ChEMBL document CHEMBL4196021, “Targeting G-quadruplex DNA structures in the telomere and oncogene promoter regions by benzimidazole‒carbazole ligands” (Eur J Med Chem, 2018)
Active and inactive are the calls of the source. No cut-off for these calls is given here.

Experiments:
Quadruplex DNA [1] = assay: Binding affinity to human c-Kit1 G-quadruplex DNA at 0.6 uM after 5 mins in presence of KCl by fluorescence spectroscopic method; assay type: nucleic-acid assay
Procedure, shortened: (§1)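 Fluorescence titration at 25 °C with 0.6 µM ligand in 10 mM Tris-HCl pH 7.4, 100 mM KCl, 0.1 mM EDTA. Preformed G4 DNA was added stepwise, with 5 min incubation before each spectrum. Excitation 330 nm; emission 350–550 nm, slit 5 nm.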

Quadruplex DNA [2] = assay: Binding affinity to human VEGF G-quadruplex DNA at 0.6 uM after 5 mins in presence of KCl by fluorescence spectroscopic method; assay type: nucleic-acid assay; procedure, shortened: as §1
Quadruplex DNA [3] = assay: Binding affinity to human c-Kit2 G-quadruplex DNA assessed as stabilization of parallel stranded topology after 5 mins in presence of KCl by CD spectroscopic method; assay type: nucleic-acid assay
Procedure, shortened: (§2)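 CD spectra of 5 µM G4 DNA in 10 mM Tris-HCl pH 7.4, 100 mM KCl, 0.1 mM EDTA, with or without ligand. Mixtures were heated 95 °C for 5 min and slowly cooled to room temperature. Recorded 200–400 nm at 25 °C, 100 nm/min, 2 s response, 1 cm cell; average of three scans.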

Quadruplex DNA [4] = assay: Displacement of thiazole orange from human c-Kit1 G-quadruplex DNA after 5 mins in presence of KCl by fluorescence assay; assay type: nucleic-acid assay
Procedure, shortened: (§3)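 Thiazole orange displacement from a G4 DNA–TO complex (1 µM TO + 0.5 µM G4 DNA) in 10 mM Tris-HCl pH 7.4, 100 mM KCl, 0.1 mM EDTA. Ligand was added in increasing steps, with 5 min incubation each. Fluorescence read at ex 501/em 531 nm; % displacement = 100 − (Ft/F0 × 100). DC50 is the ligand concentration giving 50% displacement, read from plots; average of two independent experiments.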

Quadruplex DNA [5] = assay: Displacement of thiazole orange from human Bcl2 G-quadruplex DNA after 5 mins in presence of KCl by fluorescence assay; assay type: nucleic-acid assay; procedure, shortened: as §3
Quadruplex DNA [6] = assay: Binding affinity to human Bcl2 G-quadruplex DNA at 0.6 uM after 5 mins in presence of KCl by fluorescence spectroscopic method; assay type: nucleic-acid assay; procedure, shortened: as §1
Quadruplex DNA [7] = assay: Binding affinity to human VEGF G-quadruplex DNA assessed as stabilization of parallel stranded topology after 5 mins in presence of KCl by CD spectroscopic method; assay type: nucleic-acid assay; procedure, shortened: as §2
Quadruplex DNA [8] = assay: Binding affinity to human c-Kit1 G-quadruplex DNA assessed as change in melting temperature in presence of KCl by CD spectroscopic method; assay type: nucleic-acid assay
Procedure, shortened: (§4)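 CD melting of 5 µM G4 DNA in 10 mM Tris-HCl pH 7.4, 25 mM KCl, 0.1 mM EDTA. Ligand was present during folding (heating, slow cooling). Spectra 200–400 nm over 20–96 °C in 2 °C steps, buffer blank subtracted. Tm was taken from normalized ellipticity at the positive maximum (262 nm for promoter G4s). ΔTm = ligand-bound minus DNA alone; average of two independent experiments.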

Quadruplex DNA [9] = assay: Binding affinity to human c-Kit2 G-quadruplex DNA at 0.6 uM after 5 mins in presence of KCl by fluorescence spectroscopic method; assay type: nucleic-acid assay; procedure, shortened: as §1
Quadruplex DNA [10] = assay: Binding affinity to human c-Myc G-quadruplex DNA assessed as stabilization of parallel stranded topology after 5 mins in presence of KCl by CD spectroscopic method; assay type: nucleic-acid assay; procedure, shortened: as §2
Quadruplex DNA [11] = assay: Displacement of thiazole orange from human c-Kit2 G-quadruplex DNA after 5 mins in presence of KCl by fluorescence assay; assay type: nucleic-acid assay; procedure, shortened: as §3
Quadruplex DNA [12] = assay: Binding affinity to human c-Myc G-quadruplex DNA at 0.6 uM after 5 mins in presence of KCl by fluorescence spectroscopic method; assay type: nucleic-acid assay; procedure, shortened: as §1
Quadruplex DNA [13] = assay: Binding affinity to human c-Kit1 G-quadruplex DNA assessed as stabilization of parallel stranded topology after 5 mins in presence of KCl by CD spectroscopic method; assay type: nucleic-acid assay; procedure, shortened: as §2
Quadruplex DNA [14] = assay: Binding affinity to human c-Myc G-quadruplex DNA assessed as change in melting temperature in presence of KCl by CD spectroscopic method; assay type: nucleic-acid assay; procedure, shortened: as §4
Quadruplex DNA [15] = assay: Displacement of thiazole orange from human VEGF G-quadruplex DNA after 5 mins in presence of KCl by fluorescence assay; assay type: nucleic-acid assay; procedure, shortened: as §3
Calf thymus DNA = assay: Displacement of thiazole orange from calf thymus duplex DNA after 5 mins in presence of KCl by fluorescence assay; assay type: nucleic-acid assay, Bos taurus
Quadruplex DNA [16] = assay: Binding affinity to human c-Kit2 G-quadruplex DNA assessed as change in melting temperature in presence of KCl by CD spectroscopic method; assay type: nucleic-acid assay; procedure, shortened: as §4
Quadruplex DNA [17] = assay: Induction of conformational changes in human Bcl2 G-quadruplex DNA assessed as inversion from potassium ion stabilized hybrid type mixed parallel/antiparallel G-quadruplex to stable telomere parallel-stranded G-quadruplex after 5 mins in presence of KCl by CD spectroscopic method; assay type: nucleic-acid assay; procedure, shortened: as §2
Quadruplex DNA [18] = assay: Displacement of thiazole orange from human telomeric G-quadruplex DNA after 5 mins in presence of KCl by fluorescence assay; assay type: nucleic-acid assay; procedure, shortened: as §3
Quadruplex DNA [19] = assay: Displacement of thiazole orange from human c-Myc G-quadruplex DNA after 5 mins in presence of KCl by fluorescence assay; assay type: nucleic-acid assay; procedure, shortened: as §3
Quadruplex DNA [20] = assay: Binding affinity to human telomeric G-quadruplex DNA at 0.6 uM after 5 mins in presence of KCl by fluorescence spectroscopic method; assay type: nucleic-acid assay; procedure, shortened: as §1
Quadruplex DNA [21] = assay: Induction of conformational changes in human telomeric G-quadruplex DNA assessed as inversion from potassium ion stabilized hybrid type mixed parallel/antiparallel G-quadruplex to stable telomere parallel-stranded G-quadruplex after 5 mins in presence of KCl by CD spectroscopic method; assay type: nucleic-acid assay; procedure, shortened: as §2
Quadruplex DNA [22] = assay: Binding affinity to human telomeric G-quadruplex DNA assessed as change in melting temperature in presence of KCl by CD spectroscopic method; assay type: nucleic-acid assay; procedure, shortened: as §4
Quadruplex DNA [23] = assay: Binding affinity to human Bcl2 G-quadruplex DNA assessed as change in melting temperature in presence of KCl by CD spectroscopic method; assay type: nucleic-acid assay; procedure, shortened: as §4
Quadruplex DNA [24] = assay: Binding affinity to human VEGF G-quadruplex DNA assessed as change in melting temperature in presence of KCl by CD spectroscopic method; assay type: nucleic-acid assay; procedure, shortened: as §4
Quadruplex DNA [25] = assay: Binding affinity to human 77-mer c-Myc G-quadruplex DNA assessed as inhibition of Taq DNA polymerase-mediated DNA synthesis by measuring generation of premature chain termination products using 32P-labeled primer after 30 mins by polymerase stop assay; assay type: nucleic-acid assay
Procedure, shortened: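 Template of 10 nM single-stranded 77-mer c-MYC with the G-quadruplex-forming sequence, annealed to 32P-labeled plus cold primer (15 nM) in Tris-HCl pH 7.4 with 5 mM KCl. Annealing was 95 °C for 5 min then slow cooling, with ligand added before annealing. Extension with Taq polymerase (5 mM MgCl2, 0.5 mM DTT, 0.2 mM dNTPs) ran 30 min at 48 or 40 °C. Products were resolved on 15% urea denaturing PAGE and read by phosphorimaging.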

SMILES | Activity (Quadruplex DNA [1]) | Activity (Quadruplex DNA [2]) | Activity (Quadruplex DNA [3]) | DC50 (Quadruplex DNA [4]) [nM] | DC50 (Quadruplex DNA [5]) [nM] | Activity (Quadruplex DNA [6]) | Activity (Quadruplex DNA [7]) | ΔTm (Quadruplex DNA [8]) [°C] | Activity (Quadruplex DNA [9]) | Activity (Quadruplex DNA [10]) | DC50 (Quadruplex DNA [11]) [nM] | ΔTm (Quadruplex DNA [14]) [°C] | DC50 (Quadruplex DNA [15]) [nM] | DC50 (Calf thymus DNA) [nM] | ΔTm (Quadruplex DNA [16]) [°C] | DC50 (Quadruplex DNA [18]) [nM] | DC50 (Quadruplex DNA [19]) [nM] | ΔTm (Quadruplex DNA [22]) [°C] | ΔTm (Quadruplex DNA [23]) [°C] | ΔTm (Quadruplex DNA [24]) [°C] | also measured
CN1CCN(CCCCn2c3ccc(-c4nc5cc(N6CCOCC6)ccc5[nH]4)cc3c3cc(-c4nc5cc(N6CCOCC6)ccc5[nH]4)ccc32)CC1 | Active | Active | Active | 980 | 1290 | Active | Active | 12.2 | Active | Active | 740 | 8.65 | 630 | 5520 | 16.6 | 1300 | 850 | 16.9 | 5.54 | 14.2 | Activity (Quadruplex DNA [12]): Active; Activity (Quadruplex DNA [13]): Active; Activity (Quadruplex DNA [17]): inactive; Activity (Quadruplex DNA [20]): Active; Activity (Quadruplex DNA [21]): inactive
CN1CCN(CCCCn2c3ccc(-c4nc5cc(N6CCN(CCO)CC6)ccc5[nH]4)cc3c3cc(-c4nc5cc(N6CCN(CCO)CC6)ccc5[nH]4)ccc32)CC1 | Active | Active | Active | 880 | 1440 | Active | Active | 25.9 | Active | Active | 660 | 8.86 | 750 | 6490 | 22 | 1150 | 980 | 21.2 | 9.5 | 14.2 | Activity (Quadruplex DNA [12]): Active; Activity (Quadruplex DNA [13]): Active; Activity (Quadruplex DNA [17]): Active; Activity (Quadruplex DNA [20]): Active; Activity (Quadruplex DNA [21]): Active
C[n+]1ccc(-c2c3nc(c(-c4cc[n+](C)cc4)c4ccc([nH]4)c(-c4cc[n+](C)cc4)c4ccc([nH]4)c(-c4cc[n+](C)cc4)c4nc2C=C4)C=C3)cc1 |  |  |  |  |  |  |  | 15.1 |  |  |  | 11 |  |  | 15.5 |  |  | 15.6 | 14.3 | 12.3 | 
C[n+]1ccc(-c2c3nc(c(-c4cc[n+](C)cc4)c4ccc([nH]4)c(-c4cc[n+](C)cc4)c4nc(c(-c5cc[n+](C)cc5)c5ccc2[nH]5)C=C4)C=C3)cc1 |  |  |  | 320 | 430 |  |  |  |  |  | 350 |  | 310 | 870 |  | 470 | 380 |  |  |  | 
CCn1c2ccc(-c3nc4ccc(N5CCN(CCO)CC5)cc4[nH]3)cc2c2cc(-c3nc4ccc(N5CCN(CCO)CC5)cc4[nH]3)ccc21 | Active | Active | Active | 1620 | 2860 | Active | Active | 13.2 | Active | Active | 1340 | 8.63 | 1420 | 5280 | 17 | 2790 | 1630 | 9.74 | 6.53 | 12.8 | Activity (Quadruplex DNA [25]): Dose-dependent effect; Activity (Quadruplex DNA [12]): Active; Activity (Quadruplex DNA [13]): Active; Activity (Quadruplex DNA [17]): Active; Activity (Quadruplex DNA [20]): Active; Activity (Quadruplex DNA [21]): Active
C[N+]1(CCCCN2CCOCC2)CCN(CCCCn2c3ccc(-c4nc5ccc(N6CCOCC6)cc5[nH]4)cc3c3cc(-c4nc5ccc(N6CCOCC6)cc5[nH]4)ccc32)CC1 | Active | Active | Active | > 3000 | > 3000 | Active | Active | 3.58 | Active | Active | > 3000 | 4.95 | > 3000 | > 10000 | 7.53 | > 3000 | > 3000 | 7.14 | 3.26 | 4.35 | Activity (Quadruplex DNA [12]): Active; Activity (Quadruplex DNA [13]): Active; Activity (Quadruplex DNA [17]): inactive; Activity (Quadruplex DNA [20]): Active; Activity (Quadruplex DNA [21]): inactive
